In paper PMC3191534 (Translational stroke research, 2011):
“Also recorded” adds a separate entry of the source. Read-outs that look alike come from different tables or passages of the source. Marks after values point to notes of the source that are not given here.

How the values were obtained:
[1] = tested on: Salmonella typhimurium TA989; experiment: Ames genotoxicity test, TA989; assay type: cell-based
[2] = tested on: Salmonella typhimurium TA100; experiment: Ames genotoxicity test, TA100; assay type: cell-based
[3] = Metabolic stability in human and animal liver microsomes, stated across species; assay type: in vitro ADME, dog, rat, mouse
[4] = rat, microsomes
[5] = tested on: HT22 cells; experiment: Oxidative glutamate toxicity; assay type: cell-based
In short: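 HT22 cells (DMEM, 10% FCS) were given the test compound, then 5 mM glutamate 30 min later to deplete GSH. Cell survival was measured 24 h after glutamate. Experiments were repeated at least three times in triplicate, shown as mean ± SD, and analysed by ANOVA with Bonferroni's test (P<0.05).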

[6] = tested on: H4IIE rat hepatoma cell line; experiment: CeeTox analysis, cellular toxicity panel; assay type: cell-based
[7] = rat, in vivo; cited from earlier work
[8] = human, microsomes
[9] = tested on: HT22 hippocampal cells; experiment: HT22 neuroprotection, IAA or oxidative glutamate toxicity assays stated together; assay type: cell-based; settings: read-out: EC50, neuroprotection, either IAA or oxidative glutamate toxicity assay
[10] = tested on: free radical-induced peroxidation; settings: in vitro; cited from earlier work
[11] = tested on: HT22 cells; experiment: HT22 cell ATP content in the in vitro ischemia assay; assay type: cell-based; settings: 20 μM IAA; highest dose tested (10 μM)
[12] = tested on: HT22 hippocampal neurons; experiment: In vitro ischemia assay; assay type: cell-based
In short: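 HT22 cells were grown in DMEM with 10% FCS and seeded at 5×10^3 cells/well. Next day they were switched to DMEM with 7.5% DFCS and given 20 μM iodoacetic acid ± test compound for 2 h, then fresh IAA-free medium with compound for 20 h. MTT (5 μg/ml) ran 4 h at 37°C, was solubilised in 50% DMF/20% SDS pH 4.7, and A570 was read next day. Runs were done ≥3 times in triplicate; ANOVA/Bonferroni.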

[13] = tested on: P-glycoprotein (PgP); experiment: P-glycoprotein; assay type: cell-based, rat; settings: 50 μM
In short: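 H4IIE cells were exposed to the test compound at a single concentration (50 μM), with and without the PgP inhibitor cyclosporin A. Toxicity was measured by MTT assay and expressed as % control for each condition. The % difference was taken as the PgP interaction measure. The compound came from a DMSO stock, with a DMSO control, in a blinded contract CeeTox study.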

[14] = microsomes
[15] = tested on: rat intraluminal suture stroke model; settings: cited from earlier work
[16] = dog, microsomes
[17] = oxidative glutamate toxicity assay

## Nc1ccc2cc3ccccc3cc2c1 [2-aminoanthracene, reference compound]
[1]; TA989+S9, positive control
  Mean no. of positive wells: 48.00
[1]; TA989−S9, positive control
  Mean no. of positive wells: 36.00
[2]; TA100+S9, positive control
  Mean no. of positive wells: 48.00
[2]; TA100−S9, positive control
  Mean no. of positive wells: 48.00

## C[C@]12CC[C@H]3[C@@H](CCC4=CC(=O)CC[C@@]43C)[C@@H]1CC[C@@H]2O [testosterone, reference compound]
[3]; human
  half-life: 10 to 32 min

## Stilbazulenyl nitrone [STAZN]
[1]; TA989+S9, .001963 mg/ml
  Mean no. of positive wells: 2.33
[1]; TA989+S9, .003906 mg/ml
  Mean no. of positive wells: 1.33
[1]; TA989+S9, .007813 mg/ml
  Mean no. of positive wells: 5.00
[1]; TA989+S9, .015625 mg/ml
  Mean no. of positive wells: 3.00
[1]; TA989+S9, .03125 mg/ml
  Mean no. of positive wells: 4.00
[1]; TA989+S9, .0625 mg/ml
  Mean no. of positive wells: 2.33
[1]; TA989, with or without S9, up to 0.0625 mg/ml (0.106 mM)
  mutagenicity (Ames test outcome): lack of mutagenicity; also recorded: not mutagenic
[1]; TA989−S9, .001963 mg/ml
  Mean no. of positive wells: 1.33
[1]; TA989−S9, .003906 mg/ml
  Mean no. of positive wells: 1.33
[1]; TA989−S9, .007813 mg/ml
  Mean no. of positive wells: 0.33
[1]; TA989−S9, .015625 mg/ml
  Mean no. of positive wells: 0.67
[1]; TA989−S9, .03125 mg/ml
  Mean no. of positive wells: 0.00
[1]; TA989−S9, .0625 mg/ml
  Mean no. of positive wells: 0.67
[2]; TA100+S9, .001963 mg/ml
  Mean no. of positive wells: 7.33
[2]; TA100+S9, .003906 mg/ml
  Mean no. of positive wells: 6.33
[2]; TA100+S9, .007813 mg/ml
  Mean no. of positive wells: 6.67
[2]; TA100+S9, .015625 mg/ml
  Mean no. of positive wells: 6.33
[2]; TA100+S9, .03125 mg/ml
  Mean no. of positive wells: 10.67
[2]; TA100+S9, .0625 mg/ml
  Mean no. of positive wells: 8.67
[2]; TA100, with or without S9, up to 0.0625 mg/ml (0.106 mM)
  mutagenicity (Ames test outcome): lack of mutagenicity; also recorded: not mutagenic
[2]; TA100−S9, .001963 mg/ml
  Mean no. of positive wells: 5.00
[2]; TA100−S9, .003906 mg/ml
  Mean no. of positive wells: 3.67
[2]; TA100−S9, .007813 mg/ml
  Mean no. of positive wells: 6.33
[2]; TA100−S9, .015625 mg/ml
  Mean no. of positive wells: 7.33
[2]; TA100−S9, .03125 mg/ml
  Mean no. of positive wells: 5.00
[2]; TA100−S9, .0625 mg/ml
  Mean no. of positive wells: 5.67
[4]
  Half-life t1/2: > 60 min
  Half-life t1/2, calculated value in parentheses: 95 min
[4]; 10 min
  Percent remaining of initial compound: 82.4%
[4]; 20 min
  Percent remaining of initial compound: 76.6%
[4]; 0.5 h
  Percent remaining of initial compound: 80.3%
  drug metabolized: 20%
[4]; 1 h
  Percent remaining of initial compound: 122 ^d %
[5]; 5 mM glutamate, HT22 cells
  concentration at which significance was first achieved: 5 µM
[5]; [17]
  increase in survival: 416%
  maximal level of protection, of total cell survival: ~52%
[6]; H4IIE cells, 300 μM
  decrease in cellular ATP content: ~35%
[6]; H4IIE cells, 24 h
  ATP TC50: >300 µM
  Cell number TC50: >300 µM
  MTT TC50: >300 µM
  MemTox TC50: >300 µM
  Total GSH TC50: >300 µM
[6]; H4IIE cells, 24 h, all assays
  TC50 for all general toxicity measures: > 300 µM
[6]; H4IIE cells, measured as 8-isoprostane
  Membrane lipid peroxidation: 0
[6]; in vitro, HT22 EC50 vs CeeTox toxicity
  therapeutic safety window (efficacy/toxicity ratio): 60–150 fold
[7]
  circulating half-life t1/2, first phase of biexponential decline in blood levels: 28 min
[8]
  Half-life t1/2: 78 min
[8]; 10 min
  Percent remaining of initial compound: 57.7%
[8]; 20 min
  Percent remaining of initial compound: 39.7%
[8]; 0.5 h
  Percent remaining of initial compound: 46.9%
[8]; 1 h
  Percent remaining of initial compound: 49.1%
  drug metabolized: approximately 50%
[9]
  EC50: 1 to 5 µM
[10]
  potency relative to NXY-059 at inhibiting free radical-induced peroxidation: 300 times
[11]
  effect on IAA-induced ATP loss: significantly attenuate IAA-induced ATP loss
[12]; IAA assay
  increase in survival: 621%
  maximal level of protection, of total cell survival: approximately 60%
[12]; read-out: EC50, neuroprotection in the IAA assay, estimated, 20 μM IAA, HT22 cells
  EC50: ~1 µM
[3]
  half-life: 60 to 78 min
[13]
  interaction with PgP transporters: low-level interaction
[13]; MTT, H4IIE cells, with cyclosporin A
  % Control (compound + CSA): 83.4%
[13]; MTT, H4IIE cells, without CSA
  % Control (compound): 100.3%
[13]; without vs with CSA
  % Difference: 16.9%
[14]
  Half-life t1/2: < 10 min
[14]; mouse
  Half-life t1/2, calculated value in parentheses: 27 min
[14]; mouse, 10 min
  Percent remaining of initial compound: 17.2%
[14]; mouse, 20 min
  Percent remaining of initial compound: 19.8%
[14]; mouse, 0.5 h
  Percent remaining of initial compound: 10.0%
[14]; mouse, 1 h
  Percent remaining of initial compound: 13.8%
  drug metabolized: 86%
[15]
  effect on behavior: improved behavior measured up to 30 days following ischemia
  effect on infarct volume: reduced infarct volume in a dose- and time-dependent manner
  neuroprotective doses, times lower than NXY-059: 300–600 times
[16]
  Half-life t1/2: 71 min
[16]; 10 min
  Percent remaining of initial compound: 56.2%
[16]; 20 min
  Percent remaining of initial compound: 65.5%
[16]; 0.5 h
  Percent remaining of initial compound: 54.5%
[16]; 1 h
  Percent remaining of initial compound: 47.6%
  drug metabolized: approximately 50%
